Screening results deposited in PubChem BioAssay by several laboratories.
TAAR1 ag = human TAAR1 agonists, primary screen, Fluo-8 calcium fluorescence, CHO RD-HGA16 cells | Trace amine-associated receptor 1 (Homo sapiens), Q96RJ0 | vehicle wells 0%, saturating PEA agonist 100% | activation, % at 3 µM | 360,000 compounds, 0.99% hits | AID 624467, 2012;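 active means activation above the mean activation of all test compounds in the run plus 3 SD, cut at about 38% in these data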
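Signal – calcium-sensitive Fluo-8 signal, excitation 470-495, emission 515-575 nm · System – RD-HGA16 (CHO) cells co-expressing Gα16 and hTAAR1 · Incubation – 17-24 h seeding, 75 min 37 °C dye, 30 min RT · Compound dosing – 3 µM single concentration · Repeats – no replicates (n 1)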
m5-HT2A agonist = mouse Htr2a agonists via beta-arrestin recruitment, primary screen, cell-based, luminescence; 5-hydroxytryptamine receptor 2A (Mus musculus), P35363; AID 624169, 2012; CHO-K1 mHTR2A beta-arrestin complementation; percent of 30 µM serotonin response; 360,000 compounds, 0.66% hits; activation, % at 7.6 µM;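 active means activation above a run cutoff, the mean activation of all tested compounds plus 3 SD, cut at about 14% in these data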;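 further: 0% = plate median of compound wells and 100% = 30 µM serotonin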
Target sequence (P35363 whole entry, looked up): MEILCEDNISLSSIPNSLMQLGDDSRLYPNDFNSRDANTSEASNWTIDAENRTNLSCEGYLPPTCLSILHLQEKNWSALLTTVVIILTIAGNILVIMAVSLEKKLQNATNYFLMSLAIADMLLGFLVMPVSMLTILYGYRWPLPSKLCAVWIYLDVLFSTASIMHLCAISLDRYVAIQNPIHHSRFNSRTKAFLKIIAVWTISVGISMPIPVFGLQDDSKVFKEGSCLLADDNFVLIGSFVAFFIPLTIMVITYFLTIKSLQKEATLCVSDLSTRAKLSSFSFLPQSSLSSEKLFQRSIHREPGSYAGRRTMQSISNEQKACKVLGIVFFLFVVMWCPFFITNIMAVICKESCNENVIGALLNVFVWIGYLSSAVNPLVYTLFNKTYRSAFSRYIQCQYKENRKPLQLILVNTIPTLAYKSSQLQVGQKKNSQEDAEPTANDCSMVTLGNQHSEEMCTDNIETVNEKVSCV
MC4R antagonist = MC4R antagonists of cAMP signaling, primary screen, cell-based, TR-FRET, antagonist arm of biased-ligand search | 360,000 compounds, 0.48% hits | Melanocortin receptor 4 (Homo sapiens), P32245 | MC4R-expressing cells, MTII-stimulated cAMP, LANCE TR-FRET | inhibition, % at 6.5 µM | AID 540295, 2011;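 active means inhibition above its plate's cutoff, the mean of tested wells on that plate plus 3 SD, cut at about 29% in these data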;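 further: 0% = Melanotan II alone and 100% = Melanotan II plus saturating MCL0020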
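system = U2OS cells with stable human MC4R expression | also added = Melanotan II challenge after compound preincubation | dosing = one concentration, 6.5 µM nominal | incubation = compound 30 min, challenge 1 h, detection 1 h | measured by = TR-FRET with Eu-cAMP and labeled anti-cAMP, 671 nm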
MC4R barr agon = MC4R agonists recruiting beta-arrestin, primary screen, cell-based, luminescence, agonist arm of biased-ligand search | Melanocortin receptor 4 (Homo sapiens), P32245 | U2OS MC4R beta-arrestin complementation; percent of melanotan II response, DMSO zero | activation, % at 8.9 µM | 360,000 compounds, 0.98% hits;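 active means activation above a per-plate cutoff, the mean activation of sample wells on that plate plus 3 SD, cut at about 8% in these data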
TAAR1 antag = human TAAR1 antagonists, primary screen, Fluo-8 calcium fluorescence, CHO RD-HGA16 cells; inhibition, % at 3 µM; AID 624466, 2012; antagonist; 360,000 compounds, 1.5% hits;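 active means inhibition above a per-plate cutoff, the mean inhibition of test compounds on that plate plus 3 SD, cut at about 49% in these data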;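 further: 0% = DMSO plus EC80 beta-PEA response and 100% = DMSO alone without agonist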
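Test system: hTAAR1-expressing CHO RD-HGA16 cells, Gα16-coupled; Probe or stimulus: EC80 β-phenethylamine stimulus; Compound dosing: single nominal final test compound concentration of 3 µM; Timing: 140 s kinetic read after compound, 140 s after agonist; Signal: Fluo-8 calcium-sensitive fluorescence; Measure: % inhibition of agonist calcium response; Controls: DMSO and EC80 PEA controls.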
B2AR ag = beta2AR agonists driving receptor internalization, primary screen, cell-based, FAP fluorogen, flow cytometry. Beta-2 adrenergic receptor (Homo sapiens), P07550. Am2.2-beta2AR cells. response, % (no concentration beside the values). 340,000 compounds, 0.43% hits. AID 504454, 2011;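 active means response above a set limit, near 3 SD of response in nonfluorescent compounds, cut at about 42% in these data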
nonsel antag count = nonselective antagonists in TAAR1 counter-screen cells, counter-screen for hTAAR1 antagonist project, cell-based, fluorescence, calcium; shares compounds with TAAR1 antag; counterscreen cell line, antagonist mode; inhibition, % at 3 µM; 2,400 compounds, 77% hits; AID 651780, 2012; in the data active means inhibition above about 22%;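 further: CHO-Ga16 host cells stimulated with ATP at an EC80 level; 0% = agonist EC80 plus vehicle and 100% = vehicle without agonist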
TAAR1 antag conf = human TAAR1 antagonists, retest of hits, confirmation, cell-based, fluorescence; shares compounds with TAAR1 antag; TAAR1-expressing cells, fluorescence antagonist read-out; inhibition, % at 3 µM; 2,400 compounds, 40% hits; in the data active means inhibition above about 49%;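 further: CHO-Ga16 host cells challenged with agonist PEA near its EC80; 0% = agonist at EC80 plus vehicle and 100% = vehicle with no agonist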
Ga16 nonsel ag = calcium activation in Ga16-expressing cells, counter-screen for TAAR1 antagonist project, cell-based, fluorescence. shares compounds with TAAR1 antag. agonist counterscreen. activation, % at 3 µM. 2,400 compounds, 18% hits; in the data active means activation above about 12%;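 further: 0% = vehicle wells and 100% = saturating stimulus response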
TAAR1 ag count = TAAR1 activation by candidate antagonists – cell-based, fluorescence, counter-screen for TAAR1 antagonist project | shares compounds with TAAR1 antag | hTAAR1 cell line, agonist mode | activation, % at 3 µM | 2,400 compounds, 2% hits | AID 651955, 2012; in the data active means activation above about 37%;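 further: CHO cells stably expressing TAAR1 with calcium dye readout; 0% = DMSO vehicle and 100% = full agonist response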
The depositor's hits bear a star. Shown are actives, neighbours in structure and some others; about 4.3% of the full set was active somewhere.

O=C(NCc1ccccc1Cl)c1ccc(Br)o1 was read as TAAR1 ag -3.0, m5-HT2A agonist -1.0, MC4R antagonist -0.2, MC4R barr agon -1.9, TAAR1 antag 104.2*, B2AR ag -4.2, nonsel antag count 1.0, TAAR1 antag conf -6.8, Ga16 nonsel ag -0.7 and TAAR1 ag count 0.6.
For COc1cccc(OCc2cc(C(=O)N(Cc3ccccc3)CC3CC3)no2)c1 the results were TAAR1 ag 1.9, m5-HT2A agonist -2.8, MC4R antagonist 7.4, MC4R barr agon -2.4, TAAR1 antag 54.5*, B2AR ag -1.6, nonsel antag count 28.1*, TAAR1 antag conf 40.4, Ga16 nonsel ag 8.9 and TAAR1 ag count 16.7.
O=C(CSc1nnc2c(n1)[nH]c1ccccc12)Nc1cccc(S(=O)(=O)N2CCOCC2)c1 was read as TAAR1 ag 12.3, m5-HT2A agonist 1.5, MC4R antagonist 13.9, MC4R barr agon -1.6, TAAR1 antag 70.4*, B2AR ag -0.5, nonsel antag count 42.6*, TAAR1 antag conf 52.1*, Ga16 nonsel ag 9.4 and TAAR1 ag count 10.4.
Screening COc1cc(C)c(C(=O)Oc2cc(C)c(C(=O)O)c(O)c2C)c(O)c1C returned TAAR1 ag -3.0, m5-HT2A agonist 6.1, MC4R antagonist 2.1, MC4R barr agon 1.3, TAAR1 antag 80.2*, B2AR ag 2.6, nonsel antag count 47.6*, TAAR1 antag conf 53.1*, Ga16 nonsel ag -0.1 and TAAR1 ag count -3.0.
For Nc1ccc(C#Cc2ccc3oc4ccccc4c(=O)c3c2)cc1 the results were TAAR1 ag 10.1, m5-HT2A agonist 5.7, MC4R antagonist 20.4, MC4R barr agon 1.1, TAAR1 antag 68.1*, B2AR ag 3.2, nonsel antag count 19.4, TAAR1 antag conf 22.9, Ga16 nonsel ag 3.3 and TAAR1 ag count 4.0.
`COC(=O)[C@H](CC(C)C)N1Cc2cc(OC)cc(OC)c2-c2ccccc2S1(=O)=O` gave TAAR1 ag -2.3, m5-HT2A agonist -1.0, MC4R antagonist 3.6, MC4R barr agon -1.4, TAAR1 antag 12.5 and B2AR ag -7.1.
`COc1cccc2c1cc1c(=O)n(CC(=O)N3CCCC3)nc(C)n12` gave TAAR1 ag -0.4, m5-HT2A agonist 3.2, MC4R antagonist 5.2, MC4R barr agon -0.8, TAAR1 antag -1.8 and B2AR ag -0.9.
`CCOc1ccc(S(=O)(=O)N(CC(=O)NCc2cccnc2)c2ccc(F)cc2)cc1` gave TAAR1 ag 19.8, m5-HT2A agonist 4.7, MC4R antagonist 6.7, MC4R barr agon -1.9, TAAR1 antag 64.9*, B2AR ag 7.4, nonsel antag count 28.7*, TAAR1 antag conf 49.3*, Ga16 nonsel ag 12.8* and TAAR1 ag count 15.9.
Screening COc1ccc2sc(N(CCCN(C)C)C(=O)c3ccc(S(=O)(=O)N4CCCC4)cc3)nc2c1 returned TAAR1 ag 12.2, m5-HT2A agonist -0.9, MC4R antagonist 0.7, MC4R barr agon 2.2, TAAR1 antag -32.7 and B2AR ag 5.9.
OC[C@H]1O[C@H](c2nc(-c3nc(-c4cccs4)no3)cs2)C[C@@H]1O was read as TAAR1 ag 1.7, m5-HT2A agonist 3.0, MC4R antagonist 6.8, MC4R barr agon 1.1 and TAAR1 antag -1.3.
OC(Cc1ccccc1Br)c1ncc(-c2cccc(C(F)(F)F)c2)[nH]1 (configuration not stated) was read as TAAR1 ag -0.8, m5-HT2A agonist 2.1, MC4R antagonist -7.1, MC4R barr agon 3.4 and TAAR1 antag 12.2.
`CC(=O)c1nn(-c2cccc(Br)c2)cc1C(=O)c1ccc(Br)cc1` gave TAAR1 ag -1.6, m5-HT2A agonist 3.3, MC4R antagonist -7.9, MC4R barr agon -0.7, TAAR1 antag 10.1 and B2AR ag 3.2.
`O=[N+]([O-])c1cc(/C=N/NC(=S)Nc2ccccc2Cl)ccc1Cl` gave TAAR1 ag -0.2, m5-HT2A agonist -2.7, MC4R antagonist -10.8, MC4R barr agon -1.5, TAAR1 antag 11.2 and B2AR ag 29.3.
For O=C(c1ccco1)N1CCN(c2ncnc3scc(-c4ccccc4)c23)CC1 the results were TAAR1 ag 8.1, m5-HT2A agonist 2.5, MC4R antagonist 12.3, MC4R barr agon 0.6, TAAR1 antag 24.4 and B2AR ag -12.6.
Screening COc1cccc(-c2cccc3c4c([nH]c23)[C@@H]2C[C@H]3[C@@H](C(=O)N2CC4)[C@H](C)ON3C)c1 returned TAAR1 ag 6.0, TAAR1 antag 52.7*, nonsel antag count 22.2*, TAAR1 antag conf 36.1, Ga16 nonsel ag 4.9 and TAAR1 ag count 8.7.
Screening O=C(c1cc(-c2ccncc2)nc2ccccc12)N1CCN(c2ccccc2O)CC1 returned TAAR1 ag 15.7, m5-HT2A agonist 2.9, MC4R antagonist 4.2, MC4R barr agon -2.4, TAAR1 antag 60.2*, B2AR ag 4.1, nonsel antag count 29.1*, TAAR1 antag conf 46.3, Ga16 nonsel ag 8.4 and TAAR1 ag count 9.6.
